≈ marks a conversion by molar mass, not a printed value.
Legend:
[1] = test system: Plasmodium falciparum; assay: Antimicrobial activity against chloroquine-resistant Plasmodium falciparum W2; assay type: functional, organism-based
Outline: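 Chloroquine-resistant W2 strain tested, with chloroquine as positive control; IC50 reported in µg/mL.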

[2] = test system: A2058; assay: Cytotoxicity against human A2058 cells at 10 uM after 48 hrs […]; assay type: functional
[3] = test system: Mycobacterium tuberculosis; assay: Antimycobacterial activity Mycobacterium tuberculosis H37Rv; assay type: functional, organism-based
[4] = test system: A2058; assay: Cytotoxicity against human A2058 cells after 48 hrs by MTT assay; assay type: functional, cell-based; settings: A2058, 48 h
Outline: (§1)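 Cells cultured in RPMI-1640 or DMEM with 10% FBS and penicillin/streptomycin at 37 °C, 5% CO2, then seeded at 5,000/well and left overnight. Compound given at 0.1, 0.5, 1, 5, 10, 20 and 50 µM for 48 h with a DMSO vehicle control. Viability read by MTS formazan absorbance at 490 nm, in quadruplicate, and IC50 derived from the dose series.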

[5] = test system: DU-145; assay: Cytotoxicity against human DU145 cells after 48 hrs by MTT assay; assay type: functional, cell-based; settings: DU-145, 48 h; outline: as §1
[6] = test system: DU-145; assay: Cytotoxicity against human DU145 cells at 10 uM after 48 hrs […]; assay type: functional

Compound | IC50 [1] [µg/mL] | Activity [2] [%] | IC50 [3] [µg/mL] | IC50 [4] [µM] | IC50 [5] [µM] | Activity [6] [%]
CC/C=C/C=C/C=C/CCCCCCCC[C@]1(C)C[C@]2(C)OC(=O)C[C@@H]2OO1 [PLAKORTOLIDE J] | > 10 | 106 | 71 (≈ 182 µM) | > 10 | > 10 | 112
C[C@@](O)(CCCCCCCCCc1ccc(O)cc1)C[C@]1(C)OC(=O)C[C@@H]1O | 7 (≈ 17.8 µM) | 81 | – | > 10 | > 10 | 95
CCCCCCCCCCCCCCCC[C@@](C)(O)C[C@](C)(O)CC(=O)OC | > 10 | 79 | – | > 10 | > 10 | 81
CC/C=C/C=C/C=C/CCCCCCCC[C@]1(C)C[C@@](C)(CC(=O)OC)OO1 [EPIPLAKINIC ACID F METHYL ESTER] | 4 (≈ 10.2 µM) | 86 | 62 (≈ 158 µM) | > 10 | > 10 | 92
C[C@@]1(CCCCCCCCCc2ccc(O)cc2)C[C@]2(C)OC(=O)C[C@@H]2OO1 [PLAKORTOLIDE F] | – | 71 | 59 (≈ 151 µM) | > 10 | > 10 | 62
CCCCCCCCCCCCCCCC[C@@](C)(O)C[C@]1(C)OC(=O)C[C@@H]1O | 0.6 (≈ 1.51 µM) | 75 | 13 (≈ 32.6 µM) | 24 | 24 | 79
CC/C=C/C=C/C=C/CCCCCCCC[C@@]1(C)C[C@](C)(CC(=O)O)OO1 [EPIPLAKINIC ACID F] | 3 (≈ 7.92 µM) | 51 | 92 (≈ 243 µM) | > 10 | 1 | 15
CCCCCCCCCCCCCCCC[C@]1(C)C[C@@](C)(CC(=O)OC)OO1 | > 10 | 69 | – | > 10 | 8 | 38
C[C@]1(CC(=O)O)C[C@@](C)(CCCCCCCCC(=O)O)OO1 [EPIPLAKINIDIOIC ACID] | 0.3 (≈ 0.948 µM) | 23 | – | 3 | 4 | 31
CCCCCCCCCCCCCCCC[C@]1(C)C[C@]2(C)OC(=O)C[C@@H]2OO1 | 0.3 (≈ 0.756 µM) | 8 | 68 (≈ 171 µM) | 0.8 | 2 | 13
CCCCCCCCCCCCCCCC[C@]1(C)C[C@@](C)(O)CC(=O)O1 | > 10 | 60 | 30 (≈ 81.4 µM) | > 10 | > 10 | 102
